Consider 48 compounds from ChEMBL document CHEMBL1145335, “Nonpeptide inhibitors of measles virus entry” (J Med Chem, 2006).

Assay [1] relates to Vero. The assay can be described thus: Cytotoxicity against Vero-CD150w cells. The format is functional. Particulars: Chlorocebus sabaeus. An outline of the steps: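 Uninfected cells were exposed to 2-fold compound dilutions from 600 µM down to 2.3 µM for 36 to 40 h. Remaining proliferation was then measured over 1 h by nonradioactive proliferation assay. CC50 comes from two independent replicates.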

In assay [2] the test system is Measles morbillivirus. The assay can be described thus: Antiviral activity against Measles virus variant in Vero-CD150w cells by cytopathicity assay. The format is functional, organism-based. An outline of the steps: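 MV variant carrying an F-protein point mutation at position 462. Cells infected at MOI 0.2 pfu/cell with 2-fold compound dilutions starting at 75–300 µM, in 2–4 replicates, with DMSO at most 0.1% and DMSO-matched controls. Cytopathicity quantified at 96 h post-infection by a nonradioactive proliferation assay. IC50 taken from dose-response curves of replicate averages.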
(Cytopathic effects are the visible damage that an infection or toxin causes in cultured cells.)

Assay [3] concerns Vero. The assay is described as follows: Selectivity index, CC50 for Vero-CD150w cells/IC50 for Measles virus Edmonston. The format is functional. An outline of the steps:
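Ratio of CC50 to IC50. CC50: 2-fold dilutions from 600 µM, 36–40 h exposure, proliferation read-out, two independent replicates. IC50: suppression of cytopathicity at MOI 0.2 pfu/cell, 96 h, proliferation read-out, from dose-response curves of replicate averages.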

In assay [4] the test system is Measles morbillivirus. The assay can be described thus: Antiviral activity against wild type Measles virus Edmonston in Vero-CD150w cells by cytopathicity assay. The format is functional, organism-based. Summed up: (§1)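 Cells infected with MV Edmonston at MOI 0.2 pfu/cell in the presence of 2-fold compound dilutions, starting at 75–300 µM and ending at 0.3–1.2 µM. Two to four replicates per concentration; DMSO ≤0.1% with matched DMSO controls. Virus-induced cytopathicity was read at 96 h post-infection by nonradioactive proliferation assay. IC50 was taken from dose-response curves of replicate averages.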

Assay [5] has as its system Measles morbillivirus. The assay can be described thus: Antiviral activity against wild type Measles virus Edmonston in Vero-CD150w cells at >75 uM by cytopathicity assay. The format is functional, organism-based. Summed up: as §1
Assay [6] deals with Measles morbillivirus. The assay can be described thus: Antiviral activity against wild type Measles virus Edmonston in Vero-CD150w cells upto 100 uM by cytopathicity assay. The format is functional, organism-based. Summed up:
as §1

Where [7] appears, read: Measles morbillivirus, Edmonston, Vero-CD150w, read-out: IC50.

Each structure is given as a SMILES string. Active and inactive are the calls of the source. The rule behind the calls is not given here.

Usually CC50 stands for the concentration giving 50% cytotoxicity. Read a high CC50 as lower toxicity to the cells. A word on the IC50: it is the concentration needed to halve the response being measured. Consider `O=C(Cc1ccccc1)Nc1cc(C(=O)O)cc([N+](=O)[O-])c1`, for which the CC50 in assay [1] was over 600 µM. For the same compound, the IC50 in assay [2] is over 150 µM; in assay [4] (setting [7]), 5 µM. The compound also returned a Selectivity index in assay [3] of over 120.
Regarding `NC(=O)c1ccc([N+](=O)[O-])cc1NC(=O)Cc1ccccc1`, in assay [1], the midpoint of cytotoxicity, the CC50, lay at 325 µM. Further, the IC50 in assay [2] is over 150 µM; in assay [4] (setting [7]), 3 µM. In assay [3], this compound displayed a Selectivity index of 108.
`O=C(Cc1ccccc1)Nc1cc([N+](=O)[O-])ccc1O`: the CC50 in assay [1] came to 450 µM. For the same compound, the Selectivity index in assay [3] came out at 10. The half-maximal inhibitory concentration (IC50) in assay [4] (setting [7]) stood at 47 µM.
On the same counts, the results for `Nc1ccc(NC(=O)Cc2ccccc2)cc1` are over 600 µM, over 4 and 135 µM.
`COC(=O)c1cc(NC(=O)Cc2ccccc2)cc([N+](=O)[O-])c1` displayed a CC50 in assay [1] of 440 µM. For the same compound, the figures for the IC50 in assay [2] and in assay [4] (setting [7]) were over 150 µM and 4 µM, respectively. This compound also registered a Selectivity index in assay [3] of 110.
With `O=C(Cc1ccccc1)Nc1ccc([N+](=O)[O-])cc1`, in assay [1], half-maximal cytotoxicity (CC50) was put at 550 µM. In assay [3], this compound showed a Selectivity index of 34. Also, in assay [4] (setting [7]), the IC50 amounted to 16 µM.
Consider `Nc1ccc(NC(=O)COc2ccccc2)c(O)c1`, for which the IC50 result in assay [4] (vero-cd150w) is given as “Not Active”.
Compound `O=C(Cc1ccccc1)Nc1cc(NO)cc([N+](=O)[O-])c1` showed a CC50 in assay [1] of 325 µM. Further, the figures for the IC50 in assay [2] and in assay [4] (setting [7]) were over 75 µM and 6 µM, respectively. This compound displayed a Selectivity index in assay [3] of 54.
`O=C(Cc1ccccc1)Nc1ccccc1O` showed a cytotoxic concentration (CC50) in assay [1] of 525 µM. Besides, the IC50 in assay [2] was over 150 µM; in assay [4] (setting [7]), 13 µM. In assay [3], the Selectivity index was 40.
On to `O=C(Cc1ccccc1F)Nc1cccc([N+](=O)[O-])c1`, for which the result in assay [5] was inactive.
For `Nc1cc(CO)cc(NC(=O)Cc2ccccc2)c1`, the result in assay [6] was inactive.
Turning to `O=C(Cc1ccccc1)Nc1cccc(O)c1`, the 50% cytotoxic concentration (CC50) in assay [1] is over 600 µM. In assay [3], the Selectivity index was over 24. For the same compound, the half-maximal inhibitory concentration (IC50) in assay [4] (setting [7]) was determined as 25 µM.
Turning to `Nc1cc(NC(=O)Cc2ccccc2)cc([N+](=O)[O-])c1`, the CC50 in assay [1] was over 600 µM. In addition, the 50% inhibitory concentration (IC50) in assay [2] is over 150 µM; in assay [4] (setting [7]), 11 µM. The compound also came in with a Selectivity index in assay [3] of over 55.
As to `O=C(Cc1ccc(F)cc1)Nc1cccc([N+](=O)[O-])c1`, the half-maximal inhibitory concentration (IC50) in assay [4] (setting [7]) came out at 9 µM.
For `O=C(Cc1ccccc1)Nc1ccc(F)cn1`, in assay [1], the CC50 is over 600 µM. This compound had a Selectivity index in assay [3] of over 6. Moreover, the IC50 in assay [4] (setting [7]) was determined as 109 µM.
The compound `O=C(Cc1ccccc1)Nc1cc(CO)cc([N+](=O)[O-])c1` displayed a CC50 in assay [1] of over 600 µM. The values for the half-inhibitory concentration (IC50) in assay [2] and in assay [4] (setting [7]) were over 150 µM and 6 µM, respectively. This compound had a Selectivity index in assay [3] of over 100.
On to `Nc1ccc(CO)c(NC(=O)Cc2ccccc2)c1`, for which the outcome in assay [6] was inactive.
The compound `NC(=O)c1cc(NC(=O)Cc2ccccc2)cc([N+](=O)[O-])c1` displayed a CC50 in assay [1] of 170 µM. For the same compound, the values for the IC50 in assay [2] and in assay [4] (setting [7]) were over 75 µM and 3.7 µM, respectively. The same compound registered a Selectivity index in assay [3] of 46.
Turning to `O=C(Cc1ccccc1)Nc1cccc([N+](=O)[O-])c1`, the 50% cytotoxic concentration (CC50) in assay [1] was over 600 µM. The Selectivity index in assay [3] was over 71. Further, the concentration for half-maximal inhibition (IC50) in assay [4] (setting [7]) turned out to be 8.5 µM.
For `O=C(Cc1cccc(I)c1)Nc1cccc([N+](=O)[O-])c1`, the IC50 in assay [4] (setting [7]) was over 300 µM.
Same read-out and setting: under `O=C(Cc1ccccn1)Nc1cccc([N+](=O)[O-])c1` stands over 75 µM.
`Nc1ccc(NC(=O)Cc2ccccc2)c(O)c1` came in with a CC50 in assay [1] of over 600 µM. In addition, the Selectivity index in assay [3] is on record as over 8. In addition, the half-inhibitory concentration (IC50) in assay [4] (setting [7]) is 75 µM.
As to `Nc1cc(N)cc(NC(=O)Cc2ccccc2)c1`, in assay [4] (setting [7]), the IC50 is over 100 µM.
In the case of `O=C(Cc1ccccc1)Nc1ccccc1[N+](=O)[O-]`, in assay [1], the CC50 was over 600 µM. Further, in assay [4] (setting [7]), the IC50 is over 100 µM.
For `O=C(Cc1ccccc1I)Nc1cccc([N+](=O)[O-])c1`, the IC50 in assay [4] (setting [7]) was over 300 µM.
`O=C(COc1ccccc1)Nc1ccc([N+](=O)[O-])cc1O`: the 50% cytotoxic concentration (CC50) in assay [1] was over 600 µM. Besides, the IC50 in assay [4] (setting [7]) was over 100 µM.
For `Nc1cccc(NC(=O)Cc2ccccc2)c1`, in assay [1], the CC50 is over 600 µM. The half-maximal inhibitory concentration (IC50) in assay [2] is over 150 µM; in assay [4] (setting [7]) it was 19 µM. The Selectivity index in assay [3] is given as over 32.
In the case of `O=C(Cc1cccnc1)Nc1cccc([N+](=O)[O-])c1`, in assay [4] (setting [7]), the half-inhibitory concentration (IC50) was over 75 µM.
`N#Cc1cccc(NC(=O)Cc2ccccc2)c1` had a CC50 in assay [1] of over 600 µM. Further, the IC50 in assay [2] was over 150 µM; in assay [4] (setting [7]), 6.5 µM. The Selectivity index in assay [3] is given as over 92.
On to `O=[N+]([O-])c1ccc(O)c(NS(=O)(=O)Cc2ccccc2)c1`, for which the IC50 in assay [4] (setting [7]) is over 300 µM.
Take `O=C(Cc1ccccc1)Nc1ccc(F)c([N+](=O)[O-])c1`: the cytotoxic concentration (CC50) in assay [1] is 450 µM. For the same compound, in assay [3], the Selectivity index is under 5. For the same compound, in assay [4] (setting [7]), the IC50 was over 100 µM.
Regarding `O=C(Cc1ccccc1)Nc1cc([N+](=O)[O-])cc([N+](=O)[O-])c1`, the CC50 in assay [1] was over 600 µM. The IC50 in assay [2] is over 150 µM; in assay [4] (setting [7]) it was 30 µM. This compound also showed a Selectivity index in assay [3] of over 20.
For `COc1ccc(CC(=O)Nc2cc([N+](=O)[O-])ccc2O)cc1`, the midpoint of cytotoxicity in assay [1], the CC50, lay at 600 µM. The Selectivity index in assay [3] was under 6. For the same compound, the IC50 in assay [4] (setting [7]) was over 100 µM.
For `Nc1cc(C(=O)NCc2ccccc2)cc([N+](=O)[O-])c1`, the IC50 in assay [4] (setting [7]) turned out to be 23 µM.
Compound `COC(=O)c1ccc(O)c(NC(=O)Cc2ccccc2)c1` yielded a 50% cytotoxic concentration (CC50) in assay [1] of over 600 µM. In assay [3], this compound displayed a Selectivity index of over 9. The IC50 in assay [4] (setting [7]) was determined as 66 µM.
In assay [1], `Nc1cc(NC(=O)Cc2ccccc2)cc(C(=O)O)c1` displayed a 50% cytotoxic concentration (CC50) of over 600 µM. Moreover, the Selectivity index in assay [3] is on record as over 11. Also, in assay [4] (setting [7]), the IC50 was found to be 55 µM.
`COc1cccc(CC(=O)Nc2cc([N+](=O)[O-])ccc2O)c1`: in assay [1], the half-maximal cytotoxic concentration (CC50) is over 600 µM. The IC50 in assay [4] (setting [7]) is over 100 µM.
In assay [1], `Nc1ccc2oc(Cc3ccccc3)nc2c1` registered a 50% cytotoxic concentration (CC50) of over 600 µM. The half-maximal inhibitory concentration (IC50) is over 150 µM in assay [2] and 55 µM in assay [4] (setting [7]). The same compound registered a Selectivity index in assay [3] of over 10.
As to `NC(=O)c1cc(N)cc(NC(=O)Cc2ccccc2)c1`, the CC50 in assay [1] was over 600 µM. In addition, the Selectivity index in assay [3] was over 33. Besides, the IC50 in assay [4] (setting [7]) is 18 µM.
On the same counts, the results for `O=C(Cc1ccccc1)Nc1ccccc1C(=O)O` are over 600 µM, over 10 and 60 µM.
For `NC(=O)c1ccc(O)c(NC(=O)Cc2ccccc2)c1`, in that order: over 600 µM, over 5 and 127 µM.
In the case of `O=C(Cc1ccccc1)Nc1cc([N+](=O)[O-])ccc1OC(=O)Cc1ccccc1`, in assay [1], half-maximal cytotoxicity (CC50) was put at 75 µM. The Selectivity index in assay [3] was 1. For the same compound, the half-maximal inhibitory concentration (IC50) in assay [4] (setting [7]) turned out to be 68 µM.
For the compound `O=C(Cc1ccccc1)Nc1cc(C(F)(F)F)ccc1O`, the cytotoxic concentration (CC50) in assay [1] was over 600 µM. The concentration for half-maximal inhibition (IC50) in assay [4] (setting [7]) was over 100 µM.
`O=C(Cc1cccc(F)c1)Nc1cccc([N+](=O)[O-])c1`: the concentration for half-maximal inhibition (IC50) in assay [4] (setting [7]) was 47 µM.
Same read-out and setting: as for `O=C(Cc1ccc(I)cc1)Nc1cccc([N+](=O)[O-])c1`, the figure is over 75 µM.
With `O=C(COc1ccccc1)Nc1cc([N+](=O)[O-])ccc1O`, half-maximal cytotoxicity in assay [1] (CC50) was put at 600 µM. For the same compound, the Selectivity index in assay [3] was under 6. Besides, the half-maximal inhibitory concentration (IC50) in assay [4] (setting [7]) was over 100 µM.
`O=C(Cc1ccncc1)Nc1cccc([N+](=O)[O-])c1`: in assay [4] (setting [7]), the half-maximal inhibitory concentration (IC50) is over 75 µM.
Compound `O=C(Cc1ccccc1)Nc1ccc(O)c([N+](=O)[O-])c1` returned a half-maximal cytotoxic concentration (CC50) in assay [1] of over 600 µM. The Selectivity index in assay [3] was over 10. For the same compound, the half-inhibitory concentration (IC50) in assay [4] (setting [7]) was found to be 63 µM.
